Columns and labels:
NCI-H460 [1] = test: Antitumor activity against human NCI-H460 cells xenografted in BALB/c nude mouse assessed as reduction in tumor weight at 20 mg/kg, po administered daily for 2 weeks measured every 2 or 3 days for 14 days; format: functional
How it was run: (§1)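 Female SPF BALB/c nude mice, 6 weeks old, injected subcutaneously in the flank with NCI-H460 cells (3 × 10^7/animal). At tumor volume 50–80 mm3, randomized four per group. Dosed orally at 20 mg/kg in 10% DMAC/10% Tween 80 in saline, daily for two weeks, versus vehicle control. Tumor length and width measured by caliper three times weekly; body weight monitored.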

Histone deacetylase = test: Inhibition of HDAC in human HeLa cell nuclear extract using Fluor de Lys as substrate incubated with compound for 30 mins by microtiter-plate reading flourimeter analysis; format: protein assay
C2C12 = test: Induction of RUNX transcriptional activation in mouse C2C12-6xOSE2 cells at 1 uM after 24 hrs by luciferase reporter assay relative to FGF-2; format: functional
How it was run: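 C2C12-6xOSE stable cells grown in DMEM with 10% FBS at 37°C, 5% CO2. Seeded at 1 × 10^4 cells/well; next day treated with compound or FGF-2 (1 µM each). After 24 h, luciferase measured with Bright-Glo. Activity expressed as percent of the FGF-2 positive-control response.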

[2] = Growth inhibition of human PC3 cells after 5 days by sulforhodamine B assay; format: functional; details: PC-3, 120 h
MDA-MB-231 = test: Growth inhibition of human MDA-MB-231 cells after 5 days by sulforhodamine B assay; format: functional; details: MDA-MB-231, 120 h
ACHN = test: Growth inhibition of human ACHN cells after 5 days by sulforhodamine B assay; format: functional; details: 120 h
[3] = Growth inhibition of human HCT15 cells after 5 days by sulforhodamine B assay; format: functional; details: HCT-15, 120 h
NCI-H23 = test: Growth inhibition of human NCI-H23 cells after 5 days by sulforhodamine B assay; format: functional; details: NCI-H23, 120 h
[4] = Growth inhibition of human NUGC3 cells after 5 days by sulforhodamine B assay; format: functional; details: NUGC-3, 120 h
HEK293 [5] = test: Induction of myc-tagged RUNX3 acetylation in human HEK293 cells assessed as acetylated RUNX3 level at 1 uM after 24 hrs by immunoprecipitation analysis relative to TSA; format: functional
How it was run: (§2)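 HEK293 cells (DMEM, 10% FBS) transfected with myc-RUNX3 vector using Lipofectamine 2000. Next day treated at 1 µM for 24 h. Lysates (HEPES pH 7.5, NP-40 buffer) immunoprecipitated with anti-myc antibody and protein G beads at 4°C. Immunoprecipitates western-blotted with anti-acetylated lysine antibody; relative acetylated RUNX3 quantified.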

HEK293 [6] = test: Induction of myc-tagged RUNX3 acetylation in human HEK293 cells assessed as RUNX3 level at 1 uM after 24 hrs by immunoprecipitation analysis relative to TSA; format: functional; how it was run: as §2
NCI-H460 [7] = test: Induction of RUNX3 mRNA expression in human NCI-H460 cells after 24 hrs by RT-PCR analysis; format: functional, cell-based
How it was run: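 NCI-H460 cells in RPMI1640 with 10% FBS were plated and treated the following day. After 24 h, total RNA extracted and 1 µg reverse-transcribed. RUNX3 cDNA amplified with specific primers, run on a 1.5% agarose gel and stained with ethidium bromide. GAPDH served as internal control; SNU16 gastric cells served as positive-control line.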

[8] = Metabolic stability in mouse liver microsomes assessed as compound remaining at 1 uM after 30 mins by LC-ESI/MS/MS analysis in absence of NADPH; format: ADME; details: read-out: Stability
How it was run: (§3)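 Compound at 1 µM incubated in triplicate with pooled mouse liver microsomes (0.5 mg/ml final) in 0.1 M potassium phosphate, pH 7.4, at 37°C, with or without 1 mM NADPH. Reactions stopped at 0 and 30 min with ice-cold acetonitrile containing internal standard. After centrifugation, supernatant analyzed by LC-ESI/MS/MS; percent remaining from analyte/IS peak-area ratios. Buspirone served as positive control.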

[9] = Metabolic stability in mouse liver microsomes assessed as compound remaining at 1 uM after 30 mins byLC-ESI/MS/MS analysis in presence of NADPH; format: ADME; details: read-out: Stability; how it was run: as §3
[10] = Metabolic stability in rat liver microsomes assessed as compound remaining at 1 uM after 60 mins by LC-ESI/MS/MS analysis in absence of NADPH; format: ADME; details: read-out: Stability
How it was run: (§4)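 Rat or human liver microsomes (0.5 mg/ml) incubated with test compound (1 µM) at 37°C for 60 min, with or without NADPH or UDPGA cofactor, n = 2–3. Percent parent remaining quantified by LC-ESI/MS/MS.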

[11] = Metabolic stability in rat liver microsomes assessed as compound remaining at 1 uM after 60 mins byLC-ESI/MS/MS analysis in presence of NADPH; format: ADME; details: read-out: Stability; how it was run: as §4
[12] = Metabolic stability in rat liver microsomes assessed as compound remaining at 1 uM after 60 mins by LC-ESI/MS/MS analysis in absence of UDPGA; format: ADME; details: read-out: Stability; how it was run: as §4
[13] = Metabolic stability in rat liver microsomes assessed as compound remaining at 1 uM after 60 mins by LC-ESI/MS/MS analysis in presence of UDPGA; format: ADME; details: read-out: Stability; how it was run: as §4
[14] = Metabolic stability in human liver microsomes assessed as compound remaining at 1 uM after 60 mins by LC-ESI/MS/MS analysis in absence of NADPH; format: ADME; details: read-out: Stability; how it was run: as §4
[15] = Metabolic stability in human liver microsomes assessed as compound remaining at 1 uM after 60 mins byLC-ESI/MS/MS analysis in presence of NADPH; format: ADME; details: read-out: Stability; how it was run: as §4
[16] = Metabolic stability in human liver microsomes assessed as compound remaining at 1 uM after 60 mins by LC-ESI/MS/MS analysis in absence of UDPGA; format: ADME; details: read-out: Stability; how it was run: as §4
[17] = Metabolic stability in human liver microsomes assessed as compound remaining at 1 uM after 60 mins byLC-ESI/MS/MS analysis in presence of UDPGA; format: ADME; details: read-out: Stability; how it was run: as §4
[18] = AUC(0 to infinity) in Sprague-Dawley rat at 2 mg/kg, iv by LC-MS/MS analysis; format: ADME, organism-based; design: time infinity, dose 2 mg/kg, route intravenous; details: plasma
[19] = Clearance in Sprague-Dawley rat at 2 mg/kg, iv by LC-MS/MS analysis; format: ADME, organism-based; design: dose 2 mg/kg, route intravenous; details: in vivo
How it was run: (§5)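 Specific pathogen-free male SD rats (10 weeks, 298–315 g), n = 3 per route, single dose 2 mg/kg i.v. or 10 mg/kg p.o. Oral vehicle DMAC/Vitamin E TPGS 80/25% solutol HS 15 (10/10/80); dosing volumes 5 (i.v.) and 10 ml/kg (p.o.). Plasma precipitated with acetonitrile containing carbamazepine internal standard, LC-MS/MS. Noncompartmental analysis of mean profiles; linear-trapezoidal AUC (oral 0–5 h, i.v. to infinity).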

[20] = Volume of distribution at steady state in Sprague-Dawley rat at 2 mg/kg, iv by LC-MS/MS analysis; format: ADME, organism-based; design: dose 2 mg/kg, route intravenous; details: in vivo, read-out: Vdss; how it was run: as §5
[21] = Terminal half life in Sprague-Dawley rat at 2 mg/kg, iv by LC-MS/MS analysis; format: ADME, organism-based; design: dose 2 mg/kg, route intravenous; details: in vivo, read-out: beta t1/2 (converted); how it was run: as §5
[22] = Tmax in Sprague-Dawley rat at 10 mg/kg, po by LC-MS/MS analysis; format: ADME, organism-based; design: dose 10 mg/kg, route oral; details: in vivo; how it was run: as §5
[23] = Cmax in Sprague-Dawley rat at 10 mg/kg, po by LC-MS/MS analysis; format: ADME, organism-based; design: dose 10 mg/kg, route oral; details: in vivo; how it was run: as §5
[24] = AUC (0 to 5 hrs) in Sprague-Dawley rat at 10 mg/kg, po by LC-MS/MS analysis; format: ADME, organism-based; design: dose 10 mg/kg, route oral; details: plasma; how it was run: as §5
[25] = Terminal half life in Sprague-Dawley rat at 10 mg/kg, po by LC-MS/MS analysis; format: ADME, organism-based; design: dose 10 mg/kg, route oral; details: in vivo, read-out: beta t1/2 (converted); how it was run: as §5
[26] = Oral bioavailability in Sprague-Dawley rat at 10 mg/kg by LC-MS/MS analysis; format: ADME, organism-based; details: in vivo; how it was run: as §5
Mus musculus = test: Toxicity against BALB/c nude mouse xenografted with human NCI-H460 cells assessed as body weight loss at 20 mg/kg, po administered daily for 2 weeks; format: organism-based; design: dose 20 mg/kg, route oral; details: in vivo, 336 h; how it was run: as §1
[27] = Retention time of the compound by HPLC analysis; format: physicochemical

## O=C(CCC1=CCN(Cc2ccc(Br)cc2)C1=O)NO
NCI-H460 [1]
  inhibition in vivo at 20 mg/kg: 37.9%

## O=C(/C=C/c1cccn(Cc2ccc3ccccc3n2)c1=O)NO
Histone deacetylase
  IC50: 30 nM
C2C12
  Activity: 687.5%
[2]
  GI50: 490 nM
MDA-MB-231
  GI50: 100 nM
ACHN
  GI50: 250 nM
[3]
  GI50: 380 nM
NCI-H23
  GI50: 130 nM
[4]
  GI50: 710 nM
HEK293 [5]
  fold change (FC): 77.5
HEK293 [6]
  fold change (FC): 29.3
NCI-H460 [7]
  Activity: Dose-dependent effect
[8]
  remaining at 0.5 h, 1 µM: 100%
[9]
  remaining at 0.5 h, 1 µM: 90.3%
[10]
  remaining at 1 h, 1 µM: 92%
[11]
  remaining at 1 h, 1 µM: 83.5%
[12]
  remaining at 1 h, 1 µM: 88.9%
[13]
  remaining at 1 h, 1 µM: 72.4%
[14]
  remaining at 1 h, 1 µM: 74.7%
[15]
  remaining at 1 h, 1 µM: 75.5%
[16]
  remaining at 1 h, 1 µM: 95.2%
[17]
  remaining at 1 h, 1 µM: 99.7%
[18]
  AUC(0-inf): 354 ng·h/mL
[19]
  clearance: 93.3 mL/min/kg
[20]
  Vd: 14 L/kg
[21]
  half-life: 4.4 h
[22]
  Tmax: 0.67 h
[23]
  Cmax: 142 ng/mL
[24]
  AUC(0-t) at 4 h: 863 ng·h/mL
[25]
  half-life: 10.3 h
[26]
  bioavailability: 48.7%
NCI-H460 [1]
  inhibition in vivo at 20 mg/kg: 45.7%
Mus musculus
  Activity: Non-toxic
[27]
  Retention_time: 9.606 min

## COc1cccc(CCCn2cccc(/C=C/C(=O)NO)c2=O)c1
Histone deacetylase
  IC50: 30 nM
C2C12
  Activity: 142.1%
[2]
  GI50: 700 nM
MDA-MB-231
  GI50: 720 nM
ACHN
  GI50: 760 nM
[3]
  GI50: 1590 nM
NCI-H23
  GI50: 870 nM
[4]
  GI50: 1050 nM
HEK293 [5]
  fold change (FC): 0.8
HEK293 [6]
  fold change (FC): 1.1
[8]
  remaining at 0.5 h, 1 µM: 110%
[9]
  remaining at 0.5 h, 1 µM: 88.4%
[10]
  remaining at 1 h, 1 µM: 116%
[11]
  remaining at 1 h, 1 µM: 72.7%
[12]
  remaining at 1 h, 1 µM: 81.3%
[13]
  remaining at 1 h, 1 µM: 45.7%
[27]
  Retention_time: 11.335 min
